Assay results from ChEMBL document CHEMBL3865853, “Synthesis and Bioevaluation of 3,6-Diaryl-[1,2,4]triazolo[4,3-b] Pyridazines as Antitubulin Agents” (ACS Med Chem Lett, 2016).
The source made the active and inactive calls. The calls are words filed in the database; no cut-off is given here.

Legend:
[1] = Cytotoxicity against human A549 cells assessed as reduction in cell viability after 24 hrs by MTT assay; assay type: functional, cell-based; conditions: A549, 24 h
Procedure, shortened: (§1)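 MTT viability assay on A549, HT-1080 and SGC-7901 cells; IC50 as concentration giving 50% inhibition; each experiment run in triplicate.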

[2] = Cytotoxicity against human SGC7901 cells assessed as reduction in cell viability after 24 hrs by MTT assay; assay type: functional, cell-based; conditions: SGC-7901, 24 h; procedure, shortened: as §1
[3] = Cytotoxicity against human HT1080 cells assessed as reduction in cell viability after 24 hrs by MTT assay; assay type: functional, cell-based; conditions: HT-1080, 24 h; procedure, shortened: as §1
[4] = Cell cycle arrest in human A549 cells assessed as accumulation in G2/M phase after 12 hrs by propidium iodide-staining based FACS analysis; assay type: functional
Sus scrofa = species: Sus scrofa; assay: (§2) Inhibition of pig brain tubulin polymerization measured at 1 min intervals for 90 mins by spectrophotometric analysis
Procedure, shortened: (§3)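 Purified tubulin incubated at room temperature with test agent (0.33–10 μM range used), paclitaxel 5.0 μM, or DMSO vehicle; polymerization followed, IC50 derived; mean ± SD of three experiments in triplicate.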

[5] = as §2; set-up: species or system Sus scrofa; procedure, shortened: as §3
[6] = Cell cycle arrest in human A549 cells assessed as accumulation in G2/M phase at 0.016 uM by propidium iodide-staining based FACS analysis; assay type: functional; conditions: TDE = time-dependent effect
A549 = assay: Inhibition of alpha-tubulin polymerization in human A549 cells assessed as destruction of tubulin network at 2 times IC50 after 12 hrs by DAPI/FITC-dual staining based fluorescence microscopic analysis; assay type: cell-based
Procedure, shortened: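 Indirect immunofluorescence of microtubule network in cultured A549 cells after treatment at 2-fold IC50 concentrations; DMSO-treated cells as vehicle control.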

[7] = Cell cycle arrest in human A549 cells assessed as accumulation in G2/M phase at 0.018 uM by propidium iodide-staining based FACS analysis; assay type: functional

IC50 [5] [nM] | Structure (SMILES) | IC50 [1] [nM] | IC50 [2] [nM] | IC50 [3] [nM] | Activity [4] | inhibition (Sus scrofa) | Activity [6] | inhibition (A549) | Activity [7]
 | COc1ccc(-c2ccc3nnc(-c4cc(OC)c(OC)c(OC)c4)n3n2)cc1 | 51 | 260 | 17 |  |  |  |  | 
 | COc1cc(-c2nnc3ccc(-c4ccc([N+](=O)[O-])cc4)nn23)cc(OC)c1OC | 3850 | 2380 | 4940 |  |  |  |  | 
 | COc1cc(-c2nnc3ccc(-c4ccc(N)cc4)nn23)cc(OC)c1OC | 2350 | 1230 | 1620 |  |  |  |  | 
 | COc1cc(-c2nnc3ccc(-c4ccc(C#N)cc4)nn23)cc(OC)c1OC | 51600 | 30900 | 33500 |  |  |  |  | 
 | COc1cc(-c2nnc3ccc(-c4ccc(C(F)(F)F)cc4)nn23)cc(OC)c1OC | 10400 | 2210 | 1860 |  |  |  |  | 
 | COc1cc(-c2nnc3ccc(-c4ccc(F)cc4)nn23)cc(OC)c1OC | 2180 | 2020 | 21 |  |  |  |  | 
 | COc1cc(-c2nnc3ccc(-c4ccc(SC)cc4)nn23)cc(OC)c1OC | 280 | 98 | 73 |  |  |  |  | 
1800 | COc1ccc(-c2ccc3nnc(-c4cc(OC)c(OC)c(OC)c4)n3n2)cc1N | 8 | 14 | 12 | Dose-dependent effect | Dose-dependent effect | Tde | Active | 
 | COc1cc(-c2nnc3ccc(-c4cccc(N)c4)nn23)cc(OC)c1OC | 2980 | 980 | 390 |  |  |  |  | 
 | COc1ccc(-c2ccc3nnc(-c4ccc(OC)c(OC)c4OC)n3n2)cc1N | 2620 | 910 | 920 |  |  |  |  | 
 | COc1ccc(/C=C\c2cc(OC)c(OC)c(OC)c2)cc1O [COMBRETASTATIN A4] | 9 | 12 | 9 |  | Dose-dependent effect |  | Active | Active
 | COc1cc(-c2nnc3ccc(-c4cccc([N+](=O)[O-])c4)nn23)cc(OC)c1OC | 90500 | 86400 | 50000 |  |  |  |  | 
 | COc1ccc(-c2ccc3nnc(-c4ccc(OC)c(OC)c4OC)n3n2)cc1[N+](=O)[O-] | 11400 | 9140 | 18200 |  |  |  |  | 
 | COc1cc(-c2nnc3ccc(-c4cccc(Cl)c4)nn23)cc(OC)c1OC | 47900 | 63100 | 60500 |  |  |  |  | 
 | COc1cc(-c2nnc3ccc(-c4ccc(Cl)cc4)nn23)cc(OC)c1OC | 51 | 25 | 450 |  |  |  |  | 
 | COc1ccc(-c2ccc3nnc(-c4ccc(OC)c(OC)c4OC)n3n2)cc1 | 6980 | 420 | 5570 |  |  |  |  | 
 | COc1ccc(-c2ccc3nnc(-c4cc(OC)c(OC)c(OC)c4)n3n2)cc1[N+](=O)[O-] | 4570 | 2280 | 6850 |  |  |  |  | 
 | COc1cc(-c2nnc3ccc(-c4ccc(C)cc4)nn23)cc(OC)c1OC | 23 | 16 | 140 |  |  |  |  | 
 | COc1ccc(-c2nnc3ccc(-c4ccc(C)cc4)nn23)c(OC)c1OC | 10400 | 4530 | 170 |  |  |  |  | 
 | COc1cc(-c2nnc3ccc(-c4cccc(Br)c4)nn23)cc(OC)c1OC | 52200 | 59000 | 54500 |  |  |  |  | 
 | COc1ccc(-c2ccc3nnc(-c4cc(OC)c(OC)c(OC)c4)n3n2)cc1F | 4230 | 4170 | 1690 |  |  |  |  | 
 | COc1cc(-c2nnc3ccc(-c4ccc(Br)cc4)nn23)cc(OC)c1OC | 780 | 1280 | 150 |  |  |  |  | 
